# Screening data from PubChem.
# Shown are actives, neighbours in structure and some others; about 1.6% of the full set was active somewhere.
# UHRF1 MBD2 ctr = human UHRF1 methylated DNA binding inhibitors; inhibition, % at 4.4 µM; AID 687016; Q96T88; 370,000 tested, 0.75% active; UHRF1 binding to methylated oligo, TR-FRET; in the data active = inhibition above about 21%;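 note: UHRF1 SRA domain binding a hemimethylated CpG hairpin DNA probe; 0% = median of test compound wells and 100% = reference inhibitor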
# Target sequence (Q96T88 whole entry, looked up, the tested form may be a part): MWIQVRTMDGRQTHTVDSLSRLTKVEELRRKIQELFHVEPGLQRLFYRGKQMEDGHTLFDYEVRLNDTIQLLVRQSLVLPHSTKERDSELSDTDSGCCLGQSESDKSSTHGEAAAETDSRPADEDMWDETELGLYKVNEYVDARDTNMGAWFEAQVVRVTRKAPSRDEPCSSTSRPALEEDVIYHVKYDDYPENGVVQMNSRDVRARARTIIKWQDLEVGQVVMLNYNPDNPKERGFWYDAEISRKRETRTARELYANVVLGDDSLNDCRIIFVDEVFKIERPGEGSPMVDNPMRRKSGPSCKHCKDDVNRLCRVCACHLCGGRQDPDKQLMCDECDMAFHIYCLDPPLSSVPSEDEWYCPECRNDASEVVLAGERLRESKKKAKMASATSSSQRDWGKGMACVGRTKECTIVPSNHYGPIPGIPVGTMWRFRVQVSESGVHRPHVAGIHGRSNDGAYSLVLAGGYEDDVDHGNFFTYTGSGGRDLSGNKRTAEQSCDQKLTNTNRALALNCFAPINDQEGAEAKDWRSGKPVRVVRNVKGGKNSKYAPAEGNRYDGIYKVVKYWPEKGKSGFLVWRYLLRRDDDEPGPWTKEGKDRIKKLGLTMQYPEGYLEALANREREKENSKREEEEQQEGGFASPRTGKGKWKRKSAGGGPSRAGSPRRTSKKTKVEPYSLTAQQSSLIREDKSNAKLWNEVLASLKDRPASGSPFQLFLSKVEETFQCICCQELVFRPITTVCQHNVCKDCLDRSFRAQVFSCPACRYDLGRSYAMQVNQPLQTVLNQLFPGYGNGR
# TDP2 absorb = TDP2 (human) inhibition, absorbance primary screen; inhibition, % at 12.8 µM; 370,000 tested, 0.34% active; O95551; AID 720702; recombinant TDP2, T5PNP hydrolysis, p-nitrophenol absorbance 415 nm;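 active = inhibition above the mean of all tested compounds plus 3 SD, set per campaign, cut at about 25% in these data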;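 note: 0% = DMSO with enzyme and 100% = buffer with substrate but no TDP2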
#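 System – recombinant human TDP2 · Amount – 120 nM TDP2 per well · Buffer or medium – Mg2+-containing Tris-HCl buffer, pH 7.5 · Reagent – T5PNP substrate, 5 mM · Dosing – 12.8 µM single point, 1% DMSO · Incubation – 2 h at 37 °C · Measured by – epi absorbance · Read-out basis – percent inhibition · Benchmarks – high control without enzyme, low control DMSO plus TDP2 · Repeats – singlicate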
# LEDGF integ inh = blocks HIV-1 LEDGF/p75-dependent DNA integration; TR-FRET IN-LEDGF/p75 DNA integration, Eu/Cy5; inhibition, % at 3.7 µM; 370,000 tested, 0.64% active; AID 743269;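 active = inhibition above the screen-wide mean plus 3 SD, cut at about 13% in these data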;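 note: signal is the Cy5 over europium emission ratio at 671 and 618 nm; 0% = plate median of compound wells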
# MBD2 DNA inh = inhibitors of human MBD2 binding to methylated oligonucleotide. TR-FRET. inhibition, % at 4.4 µM. 370,000 tested, 0.31% active. AID 686964; in the data active = inhibition above about 13%
# An asterisk follows results filed as active.
SMILES,UHRF1 MBD2 ctr,TDP2 absorb,LEDGF integ inh,MBD2 DNA inh
CN1C(=S)N(c2cccnc2)C(=O)/C1=C\c1ccc(N(C)C)cc1,43*,-7,-8,-11
COc1ccc(CNC(=O)c2cc(S(=O)(=O)N3CCCCC3)ccc2N2CCOCC2)cc1OC,30*,-2,-3,1
O=C(C[C@@H]1C/C=C\CC[C@H](Cc2ccc(F)cc2)C(=O)OC[C@@H](Cc2ccccc2)NC1=O)NCCO,21*,5,1,8
COc1ccc(-c2cc(C(=O)NNC(=S)NC(=O)c3c(-c4ccccc4)noc3C)[nH]n2)cc1,22*,-1,-11,1
O=c1[nH]c(/C=C\c2cccc(F)c2)nc(O)c1[N+](=O)[O-],0,7,5,0
CCc1nn(C(C)C(=O)N2CCN(c3ccccc3)CC2)c(=O)c2cc3occc3n12 (stereo not given),2,2,1,-2
COc1ccc(/C=C/C(=O)NC(=S)NNC(=O)c2c(-c3ccccc3)noc2C)cc1,0,12,-2,1
Cc1[nH]n(-c2ccccc2)c(=O)c1Sc1ccc(Cl)cc1,-5,10,-1,-2
CCOC(=O)C1(CCOC)CCN(C(=O)c2ccccc2-c2cccc(C)c2)CC1,23*,-20,1,4
O=C(CSc1nc2ccccc2nc1SCC(=O)N1CCCCC1)N1CCCCC1,3,-10,-2,3
CCCCn1nnnc1C1(C)CCC(=O)N1CCCN1CCOCC1 (stereo not given),22*,6,-2,8
Cc1ccc(-c2nc(C(Cl)Cl)c3ccccc3n2)cc1,47*,10,-1,4
C/C(=N\NC(=O)c1cc(O)cc(O)c1)c1ccc(NC(=O)Cc2ccccc2)cc1,46*,7,16*,12
CCOc1ccc(C2C(C(=O)Nc3cc(C)on3)c3ccccc3C(=O)N2CCN2CCOCC2)cc1 (stereo not given),0,-1,-6,4
C#CCOCCOCCOCCNc1nc(N2CCN(C(=O)[C@H]([C@@H](C)CC)n3cc([C@@H](N)Cc4ccc(O)cc4)nn3)CC2)nc(N2CCN(C(=O)[C@H]([C@@H](C)CC)n3cc([C@@H](N)Cc4ccc(O)cc4)nn3)CC2)n1,5,-3,2,3
O=C(Cc1c(F)cccc1Cl)NCc1cccnc1,-1,-12,2,1
Cc1nn(C(C)c2nc(-c3ccccc3)no2)c(C)c1[N+](=O)[O-] (stereo not given),33*,-9,-3,-1
O=C(N[C@@H]1CC[C@H](CCn2cc(-c3ccccn3)nn2)O[C@@H]1CO)c1ccncc1,3,0,0,-1
Clc1ccc(OCCCCCN2CCCC2)c(Br)c1,0,-1,0,-4
CCN(CC)S(=O)(=O)c1cccc(NC(=O)COC(=O)C2COc3ccccc3O2)c1 (stereo not given),24*,9,1,0
C=C(C)CN=CC1(C)CCC(C)=CO1 (stereo not given),37*,0,-3,0
CC(C)C(=O)Nc1cc(S(=O)(=O)N2CCOCC2)ccc1N1CCCCC1,18,5,-5,9
CCOC(=O)C1=C(C)N(C)C(=O)NC1c1c(C)nn(-c2ccc(C)cc2)c1Cl (stereo not given),23*,7,0,4
O=C(Nc1ccc(N2CCCCC2)cc1)c1cccnc1,1,-4,-5,-4
C=CCNC(=O)c1ccncc1,2,-7,1,1
SMILES,UHRF1 MBD2 ctr,TDP2 absorb,LEDGF integ inh,MBD2 DNA inh
CCOc1ccccc1N(CC(=O)NC1CCCCC1)C(=O)c1nsc(Cl)c1Cl,22*,7,1,2
Cc1ccc(C2NC(=O)c3c(sc(C)c3C)N2)c(O)c1 (stereo not given),5,8,2,2
CCC(=O)N(C1=C(NC)C(=O)c2ccccc2C1=O)C(C)C,0,6,1,-5
CN1CCOc2ccc(S(=O)(=O)NCCc3ccc(Cl)cc3)cc21,30*,-11,7,5
CCOc1ncccc1C(=O)Nc1ccc(F)c(Cl)c1,76*,-2,0,8
CC1CCN(C(=O)COC(=O)C(C)N2C(=O)c3ccccc3C2=O)CC1 (stereo not given),-5,-9,-1,-4
CC(=O)Nc1ccc(NC(=O)C2CCCN2C(=O)Nc2ccc(F)cc2)cc1 (stereo not given),1,13,1,0
Cc1ccc(Cc2c(-c3ccc(C#N)cc3)nc3ccc(Br)cn23)cc1,22*,-1,1,11
Cc1[nH]c2ccccc2c1C(=O)CSC(=S)N(C)C1CCCCC1,26*,-1,5,7
COC(=O)[C@]1(Cc2ccccc2)N[C@H](c2ccc(-c3ccc(Cl)c(Cl)c3)cc2)[C@@H]2C(=O)N(C)C(=O)[C@@H]21,0,-1,-4,1
Cc1ccc(Cc2c(-c3ccc(C#N)cc3)nc3ccc(C)cn23)cc1,20,-1,-2,9
CCN(CCNCC(O)COCc1ccc(Cl)cc1)c1cccc(C)c1 (stereo not given),29*,1,2,-4
Cc1ccc(CN(Cc2ccco2)C(=S)NCC(=O)O)cc1,22*,-12,0,6
CCc1nnc(NS(=O)(=O)c2ccc(N=Cc3c(C)[nH]n(-c4ccc(Cl)cc4)c3=O)cc2)s1,-5,13,3,-4
COc1ccc(NCC(=O)Nc2cccc(S(=O)(=O)N3CCCC3)c2)cc1Cl,26*,-12,5,-2
CCC(C)NC(=O)c1ccccc1NC(=O)Nc1ccccc1 (stereo not given),27*,3,-1,2
O=C(Nc1ccc(Br)cc1)C1Cc2ccccc2O/C1=N\O (stereo not given),0,9,2,4
Cc1cc(C)c(S(=O)(=O)/N=C2/C=C(Sc3ncn[nH]3)C(=O)c3ccccc32)cc1C,7,67*,42*,-7
CC(=O)NC1(C(F)(F)F)N=C(c2ccccc2)NC1=O (stereo not given),23*,3,-1,3
Cn1cc(CN(CCCN2CCOCC2)C(=S)Nc2cccc(Cl)c2)c2ccccc21,-1,-9,0,1
COc1ccc(S(=O)(=O)n2nc(OC(C)=O)cc2N(C(C)=O)C(C)=O)cc1,16,29*,6,1
CN(CC(=O)Nc1ccc(F)cc1)C(=O)c1cn(-c2ccccc2)nc1-c1cccs1,-1,1,-2,3
CC1CCN(CCCOc2ccc(Br)cc2Cl)CC1,2,20,-1,2
COC(=O)c1ccc(NC(=O)C2CCCN2C(=O)OCc2ccccc2)cc1 (stereo not given),24*,3,4,5
Cc1cccn2cc(-c3ccc(S(=O)(=O)N4CCCCC4)cc3)nc12,25*,-2,-1,10
SMILES,UHRF1 MBD2 ctr,TDP2 absorb,LEDGF integ inh,MBD2 DNA inh
COc1ccc(NC(=O)c2cc3ccccn3n2)cc1,30*,-7,4,-6
Cc1ccc(-c2nc(CCNC(=O)c3ccco3)cs2)cc1,0,0,-6,5
CCOc1ccc(CCNC(=O)C2CC(=O)N(CCc3ccccc3)C2)cc1OCC (stereo not given),0,9,3,-2
CCOc1cc(NC(=O)c2ccco2)c(OCC)cc1NC(=O)c1ccco1,0,13,0,-5
Cc1nc(-c2ccccc2)sc1-c1ccnn1C,43*,-11,-9,2
COc1ccccc1/C=C(\NC(=O)c1cccc(C)c1)C(=O)Nc1ccccn1,-1,16,-1,4
Cc1ccc(CSc2nc3c(c(=O)[nH]2)CCC3)cc1,58*,-4,2,1
CC1=C(Nc2ccc(C(=O)O)cc2)C(=O)c2ccccc2C1=O,-13,1,3,-16
